Results on 97 compounds are retold here after ChEMBL document CHEMBL4513216, “Probing the Open Global Health Chemical Diversity Library for Multistage-Active Starting Points for Next-Generation Antimalarials” (ACS Infect Dis, 2020).

SMILES strings stand for the structures.

This data set can be described thus: Toxicity liver stage against HepG2, at 10uM. As to conditions: human, HepG2-A16-CD81EGFP cells; read-out: INHIBITION
Format: cell-based. Further details: test concentration 10 uM, cell line HepG2-A16-CD81EGFP. The procedure, abridged:
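Uninfected HepG2-A16-CD81EGFP cells, 3 × 10^3 per well, 1536-well, plated on prespotted compound at 10 μM final, parasite-free screening media added to match infected plates; puromycin 10 μM positive, DMSO 0.5% negative; run in parallel with 48 h PbLuc assay at 37 °C, 5% CO2; viability by CellTiter-Glo luminescence, normalized to controls.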
With `CC(C)Nc1nc(C(=O)Nc2ccccn2)cs1`, the cytotoxicity at 10 µM came to 5.15%.
For the compound `Cn1cccc1CN(C(=O)CC(CC(=O)O)c1cccs1)C1CC1` (configuration not stated), the cytotoxicity at 10 µM stood at 2.27%.
On to `O=C(c1ccoc1)N1C[C@@H]2CN(c3ncccn3)C[C@@H]2C1`, for which the cytotoxicity at 10 µM is -5.3%.
On to `Cc1ccnc(OC[C@]23COC[C@H]2CN(C(=O)Cc2ccsc2)C3)n1`, for which the cytotoxicity at 10 µM was -0.376%.
Take `CC(=O)N1[C@H](Cn2cncn2)C[C@@H]2CN(c3ncccn3)CC[C@@H]21`: the cytotoxicity at 10 µM is -2.96%.
As to `Cc1ccccc1C(=O)N1CC(C(=O)NCC2CC2)C2(CCOCC2)C1` (configuration not stated), the cytotoxicity at 10 µM is 3.54%.
Take `O=C1NCC[C@]12CN(Cc1ccsc1)C[C@H]2c1ccccc1`: the cytotoxicity at 10 µM is -142%.
On to `CC1(C)CC(=O)c2cnc3nc(N4CCOCC4)nc(O)c3c2C1`, for which the cytotoxicity at 10 µM stood at 1.21%.
Consider `O=C(CSC1CCc2ccccc2NC1=O)NC1CC1` (configuration not stated), for which the cytotoxicity at 10 µM was found to be 6.58%.
As to `Cn1cc(C[C@H]2[C@@H](O)CCN2C(=O)C2CC=CC2)cn1`, the cytotoxicity at 10 µM was 5.6%.
In the case of `NC(=O)c1c(-c2ccc(Cl)cc2Cl)csc1NC(=O)CCCC(=O)O`, the cytotoxicity at 10 µM was determined as 5.97%.
For `c1ccc(CO[C@H]2CN(c3ncccn3)C[C@@]23CCCO3)cc1`, the cytotoxicity at 10 µM is -6.11%.
Then `CNC(=O)C1CN(c2cc(C)ncn2)CCN1Cc1ccccc1` (configuration not stated), with 10%.
On to `CN1CCCC1c1cncc(C(=O)NCCN2CCCC2)n1` (configuration not stated), for which the cytotoxicity at 10 µM was 8.6%.
For `COc1ccc(F)cc1C(=O)N(C)[C@@H]1CC[C@@H](O)[C@@H]1O`, the cytotoxicity at 10 µM was 7.81%.
`Cc1cccc(C2CCN(S(=O)(=O)c3cn(C)cn3)CC2)n1`: the cytotoxicity at 10 µM was -20.2%.
As for `NC(=O)CN1CCC(c2cncc(-c3cccc(Cl)c3)n2)CC1`, the cytotoxicity at 10 µM is -26.4%.
Consider `CNS(=O)(=O)c1cccc(S(=O)(=O)Nc2ncc(C)s2)c1`, for which the cytotoxicity at 10 µM was -4.79%.
Then `COCCNC(=O)NCc1ccc(-n2ccc(C(F)(F)F)n2)cc1`, with -7.29%.
`CCSCc1ccc(C(=O)N2CCCN(CC(N)=O)CC2)cc1`: the cytotoxicity at 10 µM came to 10.5%.
Take `CC(C)Sc1ccc(N2CCN(Cc3ccccn3)CC2)nn1`: the cytotoxicity at 10 µM is 2.11%.
Then `COc1cccc(-c2cc(NCc3cscn3)n(C)n2)c1`, with 3.69%; and `CC(Cn1cccn1)NC(=O)C1=Cc2ccccc2OC1` (configuration not stated), with 2.86%.
In the case of `Cc1nnc2n1CCN(C(=O)c1cnc3c(cnn3C(C)C)c1)C2`, the cytotoxicity at 10 µM was -6.69%.
The same measure for `CCCN1CCCN(C(=O)Nc2ccc3c(c2)OCO3)CC1`: -4.92%; for `O=C(NCc1ccccc1OCCO)Nc1ccc2c(c1)CCC2`: 9.46%; for `Cc1c(CNC(=O)NCc2cccc(-n3cncn3)c2)cnn1C`: 1.78%.
`COc1c(CNC2CCOc3ccccc32)c(C)nn1C` (configuration not stated): the cytotoxicity at 10 µM amounted to 4.25%.
Regarding `CC(C)c1cnc(CN(C)C2CCN(CCc3ccccn3)C2)o1` (configuration not stated), the cytotoxicity at 10 µM came to 2.37%.
With `CN(C)c1nccc(CNS(=O)(=O)c2cc(Cl)cc(Cl)c2)n1`, the cytotoxicity at 10 µM was -138%.
The same measure for `CCc1cnc(CN2C(=O)CC3(CCSC3)C2=O)o1` (configuration not stated): -9.36%; for `Cc1cc(CS(=O)(=O)C(C)c2ccc(F)cc2)on1` (configuration not stated): -0.0986%.
Then `Cc1ccccc1CNCC(O)c1ccc(OC(C)C)cc1` (configuration not stated), with -6.17%; and `Cc1cccc(C(=O)Nc2c(C(N)=O)n[nH]c2C)c1C`, with -1.49%.
The same measure for `O=C(c1ccc(=O)[nH]n1)N1CCC(CN2CCOCC2)CC1`: 4.13%; for `COCc1noc(CCC(=O)c2ccc3c(c2)OCCO3)n1`: 0.923%; for `COc1ccc(C)cc1NC(=O)CNc1ccn(CC(N)=O)n1`: -8.28%.
For the compound `CS(=O)(=O)NCC(=O)NC(Cc1ccccc1)C1CCCC1` (configuration not stated), the cytotoxicity at 10 µM is 0.69%.
For `Cc1cc(N2CCC(NC(=O)CCc3cnn(C)c3)CC2)nc(C)n1`, the cytotoxicity at 10 µM was -2.01%.
In the case of `CC(NC(=O)COc1ccccc1Cl)c1nnc2n1CCC2` (configuration not stated), the cytotoxicity at 10 µM was -6%.
On to `COc1ccc(C)cc1C(C)NCc1cccn1C` (configuration not stated), for which the cytotoxicity at 10 µM was -5.89%.
Regarding `Cc1cccc(-c2nc(C)nn2CN2CCN(S(C)(=O)=O)CC2)c1`, the cytotoxicity at 10 µM turned out to be 0.729%.
Take `CC1CCN(C(=O)CSCc2nc(C3CC3)no2)CC1`: the cytotoxicity at 10 µM was 1.26%.
With `CC(C)c1nsc(NC2CCOC3(CCCC3)C2)n1` (configuration not stated), the cytotoxicity at 10 µM was 8.83%.
Turning to `Nc1cc2c(nn1)CCN(C(=O)c1ccc(-c3ccco3)[nH]c1=O)C2`, the cytotoxicity at 10 µM was -3.73%.
For the compound `Cc1cc(F)c(S(=O)(=O)N(C)CCn2cccn2)cc1F`, the cytotoxicity at 10 µM is 0.532%.
As for `Cc1noc(C)c1C[S+]([O-])Cc1cn2cccc(C)c2n1` (configuration not stated), the cytotoxicity at 10 µM is 2.14%.
In the case of `COc1c(C)cnc(CSc2nnc(C)s2)c1C`, the cytotoxicity at 10 µM is -4.66%.
`NCC(c1ccccc1)N1CCc2sccc2C1` (configuration not stated): the cytotoxicity at 10 µM worked out at 1.88%.
Take `O=C1NC2(CCN(C(=O)c3ccc(Cl)cn3)CC2)CC1c1ccccc1` (configuration not stated): the cytotoxicity at 10 µM came out at 2.75%.
On to `COc1nc2c(cc1C(=O)NC(C)Cc1cnccn1)CCC2` (configuration not stated), for which the cytotoxicity at 10 µM is -135%.
Regarding `CC(C)(N)c1cn([C@@H]2c3ccccc3C3(CCNCC3)[C@H]2O)nn1`, the cytotoxicity at 10 µM is -4.67%.
As for `COc1cccc(-n2cc(-c3ccnc(NC(CO)C(C)C)n3)cn2)c1` (configuration not stated), the cytotoxicity at 10 µM worked out at 2.74%.
For `Cc1cccc2c1nc(COCC(=O)O)n2-c1cnc(N)cn1`, the cytotoxicity at 10 µM was determined as 0.238%.
As for `COCCCC1CCCCN1S(=O)(=O)c1cccc(C#N)c1` (configuration not stated), the cytotoxicity at 10 µM is -133%.
Consider `CC(C)(CN1CCC2(CCCNC2)C1)N1CCOCC1` (configuration not stated), for which the cytotoxicity at 10 µM was -141%.
For `NC(=O)c1ccc(N2CCN(Cc3cccc4nsnc34)CC2)nc1`, the cytotoxicity at 10 µM turned out to be 34.1%.
The same measure for `Cc1c(NC(=O)NC2CCOCC2)cccc1C(=O)N1CCCC1`: 12%.
In the case of `CN(Cc1nc(-c2cccnc2)no1)C(=O)c1c2c(nn1C)CCCC2`, the cytotoxicity at 10 µM worked out at 7.54%.
Then `CC(=O)NCCC1CCCCN1S(=O)(=O)c1cccc(F)c1` (configuration not stated), with -155%; and `COC(=O)CNC(=O)CC1COc2ccc(C(=O)N(C)C)cc2N1C` (configuration not stated), with -8.8%.
As to `CCCC1(CO)CCCN(C(=O)CNC(N)=O)C1` (configuration not stated), the cytotoxicity at 10 µM was 0.83%.
For the compound `O=C1NCCN(Cc2ccccc2)C1CC(=O)N1CCc2n[nH]cc2C1` (configuration not stated), the cytotoxicity at 10 µM was -6.73%.
Then `CCc1c(C)nn(CCNC(=O)c2cc(C3CC3)n[nH]2)c1C`, with -12.1%; and `c1ccc(Cc2nc(CNC3CCOC4(CCOCC4)C3)no2)cc1` (configuration not stated), with -10.6%.
For `O=S1(=O)C[C@@H]2[C@H](C1)N(Cc1nc3ccccc3[nH]1)CCN2CC1CC1`, the cytotoxicity at 10 µM is -133%.
Take `COc1cccc(-c2n[nH]cc2C(=O)NC(C)c2nc(C(C)C)no2)c1` (configuration not stated): the cytotoxicity at 10 µM is -2.75%.
On to `CC(C)c1cc(NC(=O)c2ccc([S+]([O-])C(C)C)cc2)[nH]n1` (configuration not stated), for which the cytotoxicity at 10 µM was -7.52%.
Regarding `Cc1cc(C2CCCN(C(=O)CCc3cscn3)C2)n[nH]1` (configuration not stated), the cytotoxicity at 10 µM is -0.939%.
With `Cc1cc(C)n(CCN2CCOC(CNc3cccnn3)C2)n1` (configuration not stated), the cytotoxicity at 10 µM was -3.2%.
As for `c1ccc(-c2nnc(CN3CCCC3Cn3cncn3)o2)cc1` (configuration not stated), the cytotoxicity at 10 µM was -7.42%.
The same measure for `CC(=O)N1CCCC1C(=O)NCCOc1cccc(F)c1` (configuration not stated): -7.81%.
Consider `COc1ccc(CCN(C)C2CCCN(Cc3noc(C)n3)C2)cc1` (configuration not stated), for which the cytotoxicity at 10 µM is -4.59%.
Take `c1ccc2oc(N3CCCC3Cn3cncn3)nc2c1` (configuration not stated): the cytotoxicity at 10 µM was -14.4%.
The same measure for `COc1cc(C)nc(N2CCN(C(=O)c3ccn(C)c(=O)c3)CC2)n1`: -12.8%; for `CCNc1cc2c(nn1)CCN(C(=O)Cc1ccc(C)nc1)C2`: -3.63%; for `Cn1cnc2c1CCN(Cc1cccc(C(=O)N3CCCCC3)c1)C2`: -2.75%.
`O=C(Nc1ccncc1)N(CCO)Cc1ccsc1`: the cytotoxicity at 10 µM was -3.98%.
As to `CC(C)c1noc(CCCC(=O)N2CCN(Cc3cccnc3)CC2)n1`, the cytotoxicity at 10 µM was -2.96%.
As for `c1ccc(-c2nc(CN3CCCCC3Cn3cncn3)co2)cc1` (configuration not stated), the cytotoxicity at 10 µM was -14.4%.
The same measure for `CC(Cn1cccn1)NC(=O)c1cccs1` (configuration not stated): -4.26%; for `Cc1cc(C(=O)N2CCCC(n3cncn3)C2)c(C)n1CC1CC1` (configuration not stated): 2.37%; for `Cc1nnc(NC(=O)NCc2ccnc(N(C)C)c2)s1`: -10.2%.
With `Cc1cn2nc(N3CCCC3Cn3nc(C)nc3C)sc2n1` (configuration not stated), the cytotoxicity at 10 µM is -14.6%.
Take `CC(c1cccc(F)c1)N1CCN(Cc2nccn2C)CC1` (configuration not stated): the cytotoxicity at 10 µM was -7.81%.
As to `CCn1cnnc1C1CCN(C(=O)COc2ccccc2OC)CC1`, the cytotoxicity at 10 µM is -4.41%.
Regarding `c1ccc(-c2nc(CN3CCCC(Cn4cncn4)C3)no2)cc1` (configuration not stated), the cytotoxicity at 10 µM is 3.71%.
Regarding `CN(C)CCN(C)C(=O)Cc1ccc2c(c1)OCCO2`, the cytotoxicity at 10 µM is -7.94%.
For `O=C(c1ccnnc1)N1CCN(Cc2cccnc2)c2ncccc2C1`, the cytotoxicity at 10 µM was 0.121%.
Turning to `Cc1cccc(CN2C(=O)CCC23CCN(C(=O)NC(C)C)CC3)n1`, the cytotoxicity at 10 µM was found to be 5%.
In the case of `CN(C)C(=O)N1CCc2onc(C(=O)Nc3cccnc3)c2C1`, the cytotoxicity at 10 µM worked out at 4.85%.
Regarding `O=C1[C@H]2CN(Cc3nccs3)C[C@H]2CN1c1cncnc1`, the cytotoxicity at 10 µM was -81.9%.
Then `Cc1nc(CN2Cc3nccn3CC(CN3CCOCC3)C2)cs1` (configuration not stated), with 0.951%; and `CN1C(=O)CC(c2ccccc2)C12CCN(CC1CC1)CC2` (configuration not stated), with -1.95%; and `CO[C@H]1CC[C@H]2[C@H]1OCCN2Cc1ccc(F)cc1`, with 7.34%.
With `Cc1cccc(CN2CC[C@@H]3[C@@H]2CCN3C(=O)c2cc(C)on2)n1`, the cytotoxicity at 10 µM was -0.762%.
For the compound `O=C(NC1CCC2(CCC(=O)N2CC2CC2)CC1)c1cnccn1` (configuration not stated), the cytotoxicity at 10 µM amounted to 0.729%.
